Key:
Angiotensin II receptor = molecular target: T1, Angiotensin II receptor (Rattus norvegicus, UniProt P29089+P25095+P35351); assay: Angiotensin II receptor antagonist activity was tested in rat isolated uterus assay using [Asp1,Ile5]ANG II (human angiotensin II) as the standard; type: functional, tissue-based
T1 sequence (P29089 whole entry): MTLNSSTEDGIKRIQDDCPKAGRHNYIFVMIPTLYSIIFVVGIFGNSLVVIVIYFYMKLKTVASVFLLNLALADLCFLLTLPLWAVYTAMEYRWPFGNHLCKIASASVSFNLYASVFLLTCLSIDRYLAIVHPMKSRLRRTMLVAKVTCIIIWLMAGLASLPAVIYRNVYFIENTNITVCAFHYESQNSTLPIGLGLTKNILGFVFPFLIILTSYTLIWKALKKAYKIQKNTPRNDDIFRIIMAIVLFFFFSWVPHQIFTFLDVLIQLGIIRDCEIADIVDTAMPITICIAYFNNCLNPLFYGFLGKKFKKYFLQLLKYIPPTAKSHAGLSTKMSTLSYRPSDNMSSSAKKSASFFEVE
T1 sequence (P25095 whole entry): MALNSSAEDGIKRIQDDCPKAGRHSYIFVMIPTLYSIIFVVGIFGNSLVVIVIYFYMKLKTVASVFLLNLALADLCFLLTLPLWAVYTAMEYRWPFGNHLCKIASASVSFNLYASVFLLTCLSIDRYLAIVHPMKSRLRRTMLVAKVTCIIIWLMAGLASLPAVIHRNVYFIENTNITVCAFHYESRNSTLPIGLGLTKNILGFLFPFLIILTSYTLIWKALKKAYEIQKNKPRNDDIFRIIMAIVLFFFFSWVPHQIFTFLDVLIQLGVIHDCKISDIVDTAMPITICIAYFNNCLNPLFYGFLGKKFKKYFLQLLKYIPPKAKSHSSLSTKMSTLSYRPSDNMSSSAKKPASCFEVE
T1 sequence (P35351 whole entry): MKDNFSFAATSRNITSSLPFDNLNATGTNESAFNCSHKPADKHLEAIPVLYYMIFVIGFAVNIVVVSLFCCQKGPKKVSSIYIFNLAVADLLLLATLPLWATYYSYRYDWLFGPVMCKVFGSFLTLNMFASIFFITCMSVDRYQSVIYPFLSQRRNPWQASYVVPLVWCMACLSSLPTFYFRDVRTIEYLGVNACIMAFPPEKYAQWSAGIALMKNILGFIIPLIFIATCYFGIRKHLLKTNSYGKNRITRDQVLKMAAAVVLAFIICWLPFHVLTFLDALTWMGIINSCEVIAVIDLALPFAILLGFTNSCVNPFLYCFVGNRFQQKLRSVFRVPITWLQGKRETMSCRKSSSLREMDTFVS
Outline: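 Defatted, halved uterine horns from diethylstilbestrol-primed virgin Sprague-Dawley rats (150–250 g), at 1 g tension in a 3-mL bath at pH 7.0, oxygen-gassed (150 mM NaCl, 5.6 mM KCl, 0.18 mM CaCl2, 1.8 mM NaHCO3, 1.4 mM glucose). Isotonic recording of contraction. pA2 is the negative log of the antagonist concentration that cuts the response to an EC50 dose of human ANG II down to the response to half the EC50 dose. Mean ± SEM.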

[1] = molecular target: T2, Angiotensin II receptor (Rattus norvegicus) (UniProt P29089+P25095+P35351); assay: Angiotensin II receptor agonist activity was tested in rat isolated uterus assay using [Asp1,Ile5]ANG II (human angiotensin II) as the standard; type: functional, tissue-based
Outline: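 Uterine horns from diethylstilbestrol-primed virgin Sprague-Dawley rats (150–250 g), defatted and halved. Each half held at 1 g tension in a 3-mL bath at pH 7.0, oxygen-gassed (150 mM NaCl, 5.6 mM KCl, 0.18 mM CaCl2, 1.8 mM NaHCO3, 1.4 mM glucose). Contractions recorded isotonically. Agonism measured by matching each response to an equivalent response to human ANG II. Mean ± SEM.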

[2] = molecular target: T2, Angiotensin II receptor (Rattus norvegicus); assay: Compound was evaluated for the antagonistic activity against rat Angiotensin II receptor by using isometric bioassay system; type: functional

SMILES	pA2 (Angiotensin II receptor)	Activity [1]	Activity [2]
CC[C@H](C)[C@H](NC(=O)[C@@H]1C[C@@H](O)CN1C(=O)[C@@H](NC(=O)[C@H](CCCN=C(N)N)NC(=O)CNC)C(C)C)C(=O)N[C@@H](Cc1c[nH]cn1)C(=O)N1CCC[C@H]1C(=O)N[C@@H](Cc1ccccc1)C(=O)O	< 5		
CC[C@H](C)[C@H](NC(=O)[C@@H](Cc1ccc(O)cc1)NC(=O)[C@@H](NC(=O)[C@H](CCCN=C(N)N)NC(=O)CNC)C(C)C)C(=O)N[C@@H](Cc1c[nH]cn1)C(=O)N1CCC[C@H]1C(=O)N[C@@H](Cc1ccccc1)C(=O)O	< 6.5		
CC[C@H](C)[C@H](NC(=O)[C@H](Cc1ccc(OC)cc1)NC(=O)[C@@H](NC(=O)[C@H](CCCN=C(N)N)NC(=O)[C@@H]1CCCN1)C(C)C)C(=O)N[C@@H](Cc1c[nH]cn1)C(=O)N1CCC[C@@H]1C(=O)N[C@@H](Cc1ccccc1)C(=O)O		0.3%	
CC[C@H](C)[C@H](NC(=O)[C@@H]1C[C@@H](O)CN1C(=O)[C@@H](NC(=O)[C@H](CCCN=C(N)N)NC(=O)CNC)C(C)C)C(=O)N[C@@H](Cc1c[nH]cn1)C(=O)N1CCC[C@@H]1C(=O)N[C@@H](Cc1ccccc1)C(=O)O		< 0.1%	
CC[C@H](C)[C@H](NC(=O)C1CCCN1C(=O)[C@H](Cc1c[nH]cn1)NC(=O)[C@@H](NC(=O)[C@H](Cc1ccc(O)cc1)NC(=O)[C@@H](NC(=O)[C@H](CCCN=C(N)N)NC(=O)CNC)C(C)C)[C@@H](C)CC)C(=O)O (single isomer, unassigned)		< 0.1%	
CC[C@H](C)[C@H](NC(=O)[C@H](Cc1ccc(OC)cc1)NC(=O)[C@@H](NC(=O)[C@H](CCCN=C(N)N)NC(=O)CNC)C(C)C)C(=O)N[C@@H](Cc1c[nH]cn1)C(=O)N1CCC[C@H]1C(=O)N[C@@H](Cc1ccccc1)C(=O)O	7.5	< 0.1%	8.1
CCOc1ccc(C[C@H](NC(=O)[C@@H](NC(=O)[C@H](CCCN=C(N)N)NC(=O)CNC)C(C)C)C(=O)N[C@H](C(=O)N[C@@H](Cc2c[nH]cn2)C(=O)N2CCC[C@H]2C(=O)N[C@@H](Cc2ccccc2)C(=O)O)[C@@H](C)CC)cc1	< 6	0.2%	
CC[C@H](C)[C@H](NC(=O)[C@@H](Cc1ccccc1)NC(=O)[C@@H](NC(=O)[C@H](CCCN=C(N)N)NC(=O)CNC)C(C)C)C(=O)N[C@@H](Cc1c[nH]cn1)C(=O)N1CCC[C@@H]1C(=O)N[C@@H](Cc1ccccc1)C(=O)O	< 5.5	< 0.1%	
CC[C@H](C)[C@H](NC(=O)[C@H]1CCCN1C(=O)[C@H](Cc1c[nH]cn1)NC(=O)[C@@H](NC(=O)[C@@H](Cc1ccc(O)cc1)NC(=O)[C@@H](NC(=O)[C@H](CCCN=C(N)N)NC(=O)CNC)C(C)C)[C@@H](C)CC)C(=O)O		< 0.1%	
CC[C@H](C)[C@H](NC(=O)[C@@H](Cc1ccc(O)cc1)NC(=O)[C@@H](NC(=O)[C@H](CCCN=C(N)N)NC(=O)CNC)C(C)C)C(=O)N[C@@H](Cc1c[nH]cn1)C(=O)N1CCC[C@@H]1C(=O)N[C@@H](Cc1ccccc1)C(=O)O		2%	
CC[C@H](C)[C@H](NC(=O)[C@H](Cc1ccc(OC)cc1)NC(=O)[C@@H](NC(=O)[C@H](CCCN=C(N)N)NC(=O)[C@@H]1CCCN1)C(C)C)C(=O)N[C@@H](Cc1c[nH]cn1)C(=O)N1CCC[C@H]1C(=O)N[C@@H](Cc1ccccc1)C(=O)O	< 6		
CC[C@H](C)[C@H](NC(=O)[C@@H]1CCCN1C(=O)[C@H](Cc1c[nH]cn1)NC(=O)[C@@H](NC(=O)[C@H](Cc1ccc(OC)cc1)NC(=O)[C@@H](NC(=O)[C@H](CCCN=C(N)N)NC(=O)CNC)C(C)C)[C@@H](C)CC)C(=O)O	6.6	< 0.1%	
CC[C@H](C)[C@H](NC(=O)[C@H](Cc1ccc(OC)cc1)NC(=O)[C@@H](NC(=O)[C@H](CCCN=C(N)N)NC(=O)[C@H](C)N)C(C)C)C(=O)N[C@@H](Cc1c[nH]cn1)C(=O)N1CCC[C@H]1C(=O)N[C@@H](Cc1ccccc1)C(=O)O	< 6		
CC[C@H](C)[C@H](NC(=O)[C@H](Cc1ccccc1)NC(=O)[C@@H](NC(=O)[C@H](CCCN=C(N)N)NC(=O)CNC)C(C)C)C(=O)N[C@@H](Cc1c[nH]cn1)C(=O)N1CCC[C@H]1C(=O)N[C@@H](Cc1ccccc1)C(=O)O	7.9	22%	
CC[C@H](C)[C@H](NC(=O)[C@H](Cc1ccc(OC)cc1)NC(=O)[C@@H](NC(=O)[C@H](CCCN=C(N)N)NC(=O)[C@H](C)N)C(C)C)C(=O)N[C@@H](Cc1c[nH]cn1)C(=O)N1CCC[C@@H]1C(=O)N[C@@H](Cc1ccccc1)C(=O)O		< 0.1%	

Now from value to molecule:

pA2 (Angiotensin II receptor)	Activity [1]	Activity [2]	SMILES
< 6			CC[C@H](C)[C@H](NC(=O)[C@@H](NC(=O)[C@@H](NC(=O)[C@H](CCCN=C(N)N)NC(=O)CNC)C(C)C)[C@@H](C)O)C(=O)N[C@@H](Cc1c[nH]cn1)C(=O)N1CCC[C@H]1C(=O)N[C@@H](Cc1ccccc1)C(=O)O
< 6			CC[C@H](C)[C@H](NC(=O)[C@@H](NC(=O)[C@H](CCCN=C(N)N)NC(=O)CNC)C(C)C)C(=O)N[C@H](C(=O)N[C@@H](Cc1c[nH]cn1)C(=O)N1CCC[C@H]1C(=O)N[C@@H](Cc1ccccc1)C(=O)O)[C@@H](C)CC
	2%		CC[C@H](C)[C@H](NC(=O)[C@@H](NC(=O)[C@@H](NC(=O)[C@H](CCCN=C(N)N)NC(=O)CNC)C(C)C)[C@H](C)O)C(=O)N[C@@H](Cc1c[nH]cn1)C(=O)N1CCC[C@@H]1C(=O)N[C@@H](Cc1ccccc1)C(=O)O
	0.2%		CC[C@H](C)[C@H](NC(=O)[C@@H](NC(=O)[C@H](CCCN=C(N)N)NC(=O)CNC)C(C)C)C(=O)N[C@H](C(=O)N[C@@H](Cc1c[nH]cn1)C(=O)N1CCC[C@@H]1C(=O)N[C@@H](Cc1ccccc1)C(=O)O)[C@@H](C)CC
< 5	< 0.1%		CC[C@H](C)[C@H](NC(=O)[C@H]1CCCN1C(=O)[C@H](Cc1c[nH]cn1)NC(=O)[C@@H](NC(=O)[C@@H](Cc1ccccc1)NC(=O)[C@@H](NC(=O)[C@H](CCCN=C(N)N)NC(=O)CNC)C(C)C)[C@@H](C)CC)C(=O)O
6.7	< 0.1%		CC[C@H](C)[C@H](NC(=O)[C@@H]1CCCN1C(=O)[C@H](Cc1c[nH]cn1)NC(=O)[C@@H](NC(=O)[C@H](Cc1ccccc1)NC(=O)[C@@H](NC(=O)[C@H](CCCN=C(N)N)NC(=O)CNC)C(C)C)[C@@H](C)CC)C(=O)O

Reference: ChEMBL document CHEMBL1123284, “Structure-activity relationships for the competitive angiotensin antagonist [sarcosine,O-methyltyrosine4]angiotensin II (sarmesin)” (J Med Chem, 1986)
